Reference: ChEMBL document CHEMBL1667823, “Design and synthesis of 4-arylpiperidinyl amide and N-arylpiperdin-3-yl-cyclopropane carboxamide derivatives as novel melatonin receptor ligands” (Bioorg Med Chem Lett, 2011)

Columns and labels:
[1] = Binding affinity to rat MT2 receptor expressed in CHO-Galpha16 cells assessed as Ca2+ mobilization after 20 mins by FLIPR assay; assay type: cell-based
How it was run: (§1)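 CHO-Galpha16 cells expressing rat MT1 or MT2, plated 24 h ahead, loaded with Fluo4-AM (1.5 final) plus pluronic acid in HBSS/20 mM HEPES/0.1% BSA pH 7.4 with 2.5 mM probenecid, 1 h at 37 °C, then washed. Ca2+ read by FLIPR. Agonist mode: 15 s baseline, compound added, 3 min read. Antagonist mode: compound preincubated 20 min at room temperature, then melatonin at EC80, 3 min read.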

[2] = tested on: CHO-Galpha16; assay: Intrinsic activity at rat MT1 receptor expressed in CHO-Galpha16 cells assessed as Ca2+ mobilization after 20 mins by FLIPR assay relative to ramelteon; assay type: cell-based; how it was run: as §1
[3] = organism: Rattus norvegicus; assay: Intrinsic activity at rat MT2 receptor expressed in CHO-Galpha16 cells assessed as Ca2+ mobilization after 20 mins by FLIPR assay relative to agomelatine; assay type: cell-based; how it was run: as §1
[4] = Displacement of [3H]melatonin from rat MT1 receptor expressed in CHO-Galpha16 cells; assay type: cell-based
How it was run: (§2)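 Rat MT1 or MT2 membranes from CHO-Galpha16 cells incubated with [3H]-melatonin (0.5 nM final, 80 Ci/mmol) in 50 mM Tris/HCl pH 7.4, 5 mM MgCl2. Nonspecific binding defined with excess melatonin. Stopped by rapid GF/B filtration with five ice-cold washes. Ki from IC50 via Cheng–Prusoff.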

[5] = Displacement of [3H]melatonin from rat MT2 receptor expressed in CHO-Galpha16 cells; assay type: cell-based; how it was run: as §2
[6] = Binding affinity to rat MT1 receptor expressed in CHO-Galpha16 cells assessed as Ca2+ mobilization after 20 mins by FLIPR assay; assay type: cell-based; how it was run: as §1
[7] = tested on: CHO-Galpha16; assay: Inhibition of rat MT2 receptor expressed in CHO-Galpha16 cells relative to control; assay type: cell-based; settings: dose or concentration not given here; how it was run: as §1
[8] = tested on: CHO-Galpha16; assay: Inhibition of rat MT1 receptor expressed in CHO-Galpha16 cells relative to control; assay type: cell-based; set-up: concentration or dose not given beside the values; settings: dose or concentration not given here; how it was run: as §1
[9] = Drug level in rat brain at 10 mg/kg, ip after 1 hr; assay type: ADME, organism-based; set-up: dose 10 mg/kg, route intraperitoneal; settings: read-out: Drug uptake
How it was run: (§3)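 Rats dosed 10 mg/kg IP, with brain and plasma concentrations taken at 1 h. Vehicle varied: 20% HP-bCD, 15% Solutol, or 10% DMSO with 2.5% PEG400 in 15% Solutol. B/P is the brain-to-plasma concentration ratio.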

[10] = tested on: Liver microsomes; assay: Intrinsic clearance in rat liver microsome at 1 uM by LC/MS analysis; assay type: ADME
How it was run: (§4)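 Compound at 1 µM incubated with liver microsomes (0.5 mg/mL protein) and an NADPH-regenerating system, sampled at 0, 5, 15, 30 and 60 min. Quenched, centrifuged supernatants analysed by LC/MS for remaining parent to estimate T1/2.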

[11] = Drug level in rat plasma at 10 mg/kg, ip after 1 hr; assay type: ADME, organism-based; set-up: dose 10 mg/kg, route intraperitoneal; settings: read-out: Drug uptake; how it was run: as §3
[12] = Ratio of drug level in rat brain to plasma at 10 mg/kg, ip after 1 hr; assay type: ADME, organism-based; set-up: dose 10 mg/kg, route intraperitoneal; how it was run: as §3
[13] = tested on: Liver microsomes; assay: Intrinsic clearance in human liver microsome at 1 uM by LC/MS analysis; assay type: ADME; how it was run: as §4
[14] = organism: Rattus norvegicus; assay: (§5) Ratio of Ki for rat MT1 to Ki for rat MT2; how it was run: as §2
[15] = as §5; how it was run: as §2
[16] = Agonist activity at human MT1 receptor; assay type: functional
[17] = Agonist activity at human MT2 receptor; assay type: functional

| SMILES | EC50 [1] [nM] | Intrinsic activity [2] [%] | Intrinsic activity [3] [%] | Ki [4] [nM] | Ki [5] [nM] | EC50 [6] [nM] | further results |
| --- | --- | --- | --- | --- | --- | --- | --- |
| COc1cccc(C2CCN(C(=O)[C@H]3C[C@@H]3C)CC2)c1 | 140 | 19 | 65 | 150 | 35 | 610 | – |
| CC(C)Oc1cccc(C2CCN(C(=O)C3CC3)CC2)c1 | > 10000 | 9 | 10 | – | – | > 10000 | – |
| COc1ccc2[nH]cc(CCNC(C)=O)c2c1 [MELATONIN] | 1.1 | 97 | 97 | 0.99 | 0.58 | 0.56 | – |
| O=C(N[C@H]1CCCN(c2cccc(OCCO)c2)C1)C1CC1 | > 10000 | 3 | 12 | 610 | 150 | > 10000 | inhibition [7]: 94%; inhibition [8]: 91%; IC50 [4]: 930 nM; IC50 [5]: 31 nM |
| COc1ccc2cccc(CCNC(C)=O)c2c1 [AGOMELATINE] | 1.4 | 94 | 100 | 1.2 | 0.14 | 2.1 | concentration at 1 h [9]: 1030 nM; clearance [10]: 144 µL/min/mg; concentration at 1 h [11]: 700 nM; Kp at 1 h [12]: 1.5; clearance [13]: 361 µL/min/mg |
| COc1cccc(N2CCC[C@H](NC(=O)C3CC3)C2)c1 | 6.2 | 77 | 74 | 9.9 | 2.7 | 3.9 | concentration at 1 h [9]: 180 nM; clearance [10]: 616 µL/min/mg; concentration at 1 h [11]: 730 nM; Kp at 1 h [12]: 0.2; clearance [13]: 28 µL/min/mg |
| O=C(C1CC1)N1CCC(c2cccc(O)c2)CC1 | 3600 | 96 | 23 | – | – | > 10000 | – |
| COc1ccc(C2CCN(C(C)=O)CC2)cc1 | 3400 | 34 | 140 | 4700 | 360 | 1700 | – |
| COc1ccc(C2CCN(C(=O)C3CC3)CC2)cc1 | 5000 | 58 | 94 | 1100 | 870 | > 10000 | – |
| CCOc1cccc(C2CCN(C(=O)C3CC3)CC2)c1 | – | – | – | 5700 | 4100 | – | – |
| COc1cccc(C2CCN(C(=O)C3CCCCC3)CC2)c1 | 2800 | 42 | 36 | – | – | 7500 | – |
| COc1cccc(C2CCN(C(=O)C3CC3)CC2)c1 | 9.5 | 41 | 74 | 40 | 10 | 65 | concentration at 1 h [9]: 540 nM; clearance [10]: 91 µL/min/mg; concentration at 1 h [11]: 390 nM; Kp at 1 h [12]: 1.4; clearance [13]: 29 µL/min/mg; Ratio Ki [14]: 4 |
| COc1cccc(N2CCCC(NC(=O)C3CC3)C2)c1 (racemic) | 2.9 | 85 | 99 | 15 | 2.7 | 9.7 | IC50 [4]: > 10000 nM; IC50 [5]: > 10000 nM; Ki ratio (MT1/MT2) [15]: 5.6 |
| COc1cccc(C2CCN(C(=O)C(C)C)CC2)c1 | 19 | 87 | 76 | 160 | 31 | 98 | – |
| COc1cc(N2CCC[C@H](NC(=O)C3CC3)C2)ccc1Cl | 2.3 | 73 | 65 | 1.2 | 2.1 | 0.74 | clearance [10]: 199 µL/min/mg; clearance [13]: 45 µL/min/mg |
| COc1cccc(C2CCN(C(=O)C3CCC3)CC2)c1 | 200 | 52 | 62 | 140 | 67 | 380 | – |
| COc1cccc(N2CC(NC(=O)C3CC3)Cc3ccccc32)c1 (racemic) | 50 | 84 | 35 | 75 | 6.7 | 170 | – |

| SMILES | EC50 [1] [nM] | Intrinsic activity [2] [%] | Intrinsic activity [3] [%] | Ki [4] [nM] | Ki [5] [nM] | EC50 [6] [nM] | further results |
| --- | --- | --- | --- | --- | --- | --- | --- |
| COc1cccc(-c2cccc(NC(=O)C3CC3)n2)c1 | 1200 | 15 | 57 | 1500 | 83 | > 10000 | inhibition [8]: 41%; IC50 [4]: 3800 nM |
| CCC(CC)C(=O)N1CCC(c2cccc(OC)c2)CC1 | 790 | 32 | 35 | – | – | 2300 | – |
| O=C(N[C@H]1CCCN(c2cccc(OC(F)(F)F)c2)C1)C1CC1 | 12 | 1 | 53 | 190 | 66 | > 10000 | inhibition [8]: 95%; IC50 [4]: 2100 nM |
| COc1cccc(C2CCN(C(=O)c3ccccc3)CC2)c1 | 4400 | 12 | 60 | 650 | 110 | > 10000 | – |
| Cc1cccc(C2CCN(C(=O)C3CC3)CC2)c1 | > 10000 | 0.4 | 15 | – | – | > 10000 | – |
| CCC(=O)N1CCC(c2cccc(OC)c2)CC1 | 42 | 31 | 66 | 810 | 150 | 1300 | – |
| CCC(=O)NCC[C@@H]1CCc2ccc3c(c21)CCO3 [RAMELTEON] | 0.89 | 100 | 95 | 2 | 0.03 | 3.1 | concentration at 1 h [9]: 390 nM; clearance [10]: 60 µL/min/mg; concentration at 1 h [11]: 580 nM; Kp at 1 h [12]: 0.7; clearance [13]: 47 µL/min/mg |
| COc1cccc(C2CCN(C(C)=O)CC2)c1 | > 10000 | 6 | 19 | – | – | > 10000 | – |
| COc1cccc(N2CCC[C@@H](NC(=O)C3CC3)C2)c1 | 93 | 30 | 23 | 1000 | 95 | 3500 | inhibition [7]: 97%; IC50 [5]: 10 nM |
| COc1cccc(C2CCN(C(=O)C3CC3(C)C)CC2)c1 (stereo unspecified) | 147 | 33 | 30 | – | – | 640 | – |
| COc1cccc(C2CCN(C(=O)CC(C)C)CC2)c1 | 1800 | 39 | 35 | – | – | 1700 | – |
| COc1cccc(C2CCN(C(=O)C3CCCC3)CC2)c1 | 110 | 67 | 74 | – | – | 210 | – |
| CCCC(=O)N[C@H]1CCN(c2cccc(OC)c2)C1 | – | – | – | – | – | – | Ki [16]: 3.7 nM; Ki [17]: 2.6 nM |
| O=C(N[C@H]1CCCN(c2cccc(OC(F)F)c2)C1)C1CC1 | 4.2 | 21 | 57 | 410 | 44 | 390 | clearance [10]: 485 µL/min/mg; clearance [13]: 48 µL/min/mg; inhibition [8]: 96%; IC50 [4]: 870 nM |
| COc1ccccc1C1CCN(C(=O)C2CC2)CC1 | > 10000 | 2 | 3 | – | – | > 10000 | – |
| COc1cccc(N2CCCC2CNC(=O)C2CC2)c1 (racemic) | 2.5 | 89 | 98 | 21 | 3.3 | 18 | – |
| COc1cc(N2CCC[C@@H](NC(=O)C3CC3)C2)ccc1Cl | > 10000 | 19 | 23 | 130 | 31 | > 10000 | inhibition [7]: 98%; inhibition [8]: 94%; IC50 [4]: 440 nM; IC50 [5]: 24 nM; Ratio Ki [14]: 4 |
